{"data": "Results from different studies", "effect on": "enzyme activity", "action": "inhibitor", "EGFR": "Epidermal growth factor receptor (EGFR, Homo sapiens, UniProt P00533)", "EGFR T790M": "Epidermal growth factor receptor (EGFR, Homo sapiens, UniProt P00533, T790M)", "EGFR L858R/T790M": "Epidermal growth factor receptor (EGFR, Homo sapiens, UniProt P00533, L858R/T790M)", "note": "Each line is one published result; the experiments were not run side by side."}
{"Structure (SMILES)": "CC/C(=N\\NC(=O)NCc1cccc(O)c1)c1ccc(O)c(C)c1O", "target": "Epidermal growth factor receptor (EGFR, Homo sapiens, UniProt P00533, L858R)", "setting": "0.1 µM", "inhibition [%]": 0.5}
{"Structure (SMILES)": "CS(=O)(=O)Nc1cccc(-c2csc(NC(=O)CSc3nc4nccnc4c(=O)n3CCc3ccccc3)n2)c1", "target": "EGFR", "setting": "10 µM", "inhibition [%]": -1}
{"Structure (SMILES)": "CCCS(=O)(=O)Nc1ccc(F)c(C(=O)c2c[nH]c3ncc(-c4ccc(Cl)cc4)cc23)c1F", "target": "EGFR", "setting": "1 µM", "inhibition [%]": "< 10"}
{"Structure (SMILES)": "COc1cc2ncnc(Nc3ccc(Oc4ccccc4)c(C)c3C)c2cc1OC", "target": "EGFR T790M", "setting": "1 µM", "inhibition [%]": 22}
{"Structure (SMILES)": "COc1cc2c(Nc3cccc(OCCn4ccnc4[N+](=O)[O-])c3)ncnc2cc1OCCCN1CCOCC1", "target": "EGFR", "assay": "FRET", "setting": "1 µM", "inhibition [%]": 24}
{"Structure (SMILES)": "C=CC(=O)Nc1cc(Nc2nc(N3CCc4sccc4C3)c3cccnc3n2)c(OC)cc1N1CCN(C(C)=O)CC1", "target": "EGFR L858R/T790M", "assay": "ELISA", "setting": "0.1 µM", "inhibition [%]": 19.4}
{"Structure (SMILES)": "CNCc1ccc(-c2cc(-c3nc(-c4ccc(S(=O)(=O)C(C)C)cc4)cnc3N)on2)cc1", "target": "EGFR", "setting": "0.4 µM", "inhibition [%]": 0}
{"Structure (SMILES)": "COc1cc(-c2cc(-c3ccc(N4CCNCC4)cc3)cnc2N)cc(OC)c1OC", "target": "EGFR T790M", "setting": "0.1 µM", "inhibition [%]": 2}
{"Structure (SMILES)": "C=CC(=O)Nc1cc(Nc2nc(Nc3cnn(C)c3)c3sccc3n2)c(OC)cc1N(C)CCN(C)C", "target": "EGFR L858R/T790M", "assay": "ELISA", "setting": "0.1 µM", "inhibition [%]": 6.7}
{"Structure (SMILES)": "COCCOc1cc2ncnc(Nc3cccc(OCCn4ccnc4[N+](=O)[O-])c3)c2cc1OCCOC", "target": "EGFR", "assay": "FRET", "setting": "1 µM", "inhibition [%]": 28}
{"Structure (SMILES)": "CN(C)C1CCN(CC#Cc2nn(C3CCCC3)c3nc(NCc4ccccc4)ncc23)C1 (stereo not shown)", "target": "EGFR", "assay": "FRET", "setting": "1 µM", "inhibition [%]": 7}
{"Structure (SMILES)": "C=CC(=O)Nc1cc(Nc2nccc(Nc3cc(Cl)c(F)cc3C(C)(C)O)n2)c(OC)cc1N1CC[C@@H](N(C)C)C1", "target": "EGFR", "setting": "1 µM", "inhibition [%]": 76}
{"Structure (SMILES)": "C=CC(=O)Nc1cc(Nc2nc(N3CCc4sccc4C3)c3cccnc3n2)c(OC)cc1N1CCN(CC)CC1", "target": "EGFR L858R/T790M", "assay": "ELISA", "setting": "0.1 µM", "inhibition [%]": 23.4}
{"Structure (SMILES)": "COc1cc2ncnc(Nc3ccc(Oc4ccccc4)cc3C)c2cc1OC", "target": "EGFR T790M", "setting": "1 µM", "inhibition [%]": 50}
{"Structure (SMILES)": "COc1cc(N(C)CCN(C)C)c(NC(=O)C=C(C)C)cc1Nc1nc(Nc2cnn(C)c2)c2sccc2n1", "target": "EGFR L858R/T790M", "assay": "ELISA", "setting": "0.1 µM", "inhibition [%]": 25.1}
{"Structure (SMILES)": "CCOc1cc(-c2nncn2C)ccc1Nc1ncc2cc(C)nc(NCC(C)(C)C)c2n1", "target": "EGFR", "assay": "FRET", "setting": "1 µM", "inhibition [%]": "< 15"}
{"Structure (SMILES)": "C=CC(=O)Nc1cc(Nc2nc(N3CCc4sccc4C3)c3cccnc3n2)c(OC)cc1N1CCC(N(C)C)CC1", "target": "EGFR L858R/T790M", "assay": "ELISA", "setting": "0.1 µM", "inhibition [%]": 36}
{"Structure (SMILES)": "COc1cc2nccc(Oc3ccc(NC(=O)c4c5n(n(-c6ccc(F)cc6)c4=O)CCCC5)cc3)c2cc1OC", "target": "EGFR", "setting": "0.1 µM", "inhibition [%]": -2}
{"Structure (SMILES)": "COc1cc(N(C)CCN(C)C)c(NC(=O)C=C(C)C)cc1Nc1nc(N2CCc3sccc3C2)c2sccc2n1", "target": "EGFR L858R/T790M", "assay": "ELISA", "setting": "0.1 µM", "inhibition [%]": 19.5}
{"Structure (SMILES)": "CS(=O)(=O)Nc1cc(-c2ccc3ncnc(Nc4ccc(F)c(Cl)c4)c3c2)cnc1Cl", "target": "EGFR", "assay": "FRET", "setting": "10 µM", "inhibition [%]": "90 to 100"}
{"Structure (SMILES)": "C=CC(=O)Nc1cc(Nc2nc(N3CCc4sccc4C3)c3cccnc3n2)c(OC)cc1N1CCSCC1", "target": "EGFR L858R/T790M", "assay": "ELISA", "setting": "0.1 µM", "inhibition [%]": 23.9}
{"Structure (SMILES)": "O=C(CSc1nc2nccnc2c(=O)n1CCc1ccccc1)Nc1nccs1", "target": "EGFR", "setting": "10 µM", "inhibition [%]": -2}
